Sampled rows, rich in hits. Any-hit rate of the full collection: about 2.5%.
TRPC4 inh: inhibitors of mouse TRPC4 channel, primary screen, Fluo4 calcium, HEK293 TRPC4beta/mu-opioid cells; Short transient receptor potential channel 4 (Mus musculus), Q9QUQ5; DAMGO-evoked Fluo4 calcium flux; active compounds read low; B-score at 10 µM; 300,000 tested, 0.39% active; AID 2247, 2010;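 active = B-score over 3 SD under the library average, no early fluorescence shift, positive overall ratio signal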
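System: stable TRPC4beta/mu-opioid receptor HEK293 cells; Dosing: single-point compound dosing; Measured by: Fluo4 Ca2+ flux fluorescence; Read-out basis: per-well B score of integrated baseline-normalized Fluo4 ratio.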
TRPC4 PAM: positive allosteric modulators of TRPC4, primary screen, cell-based, mouse TRPC4beta, HEK293 mu-opioid, Fluo-4 calcium. Short transient receptor potential channel 4 (Mus musculus), Q9QUQ5. DAMGO EC20, Fluo-4 Ca2+ flux; active compounds read high. B-score at 10 µM. 310,000 tested, 0.42% active;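 active = B-score of calcium response area above 5 SD of library B-scores, with initial fluorescence ratio within 5 SD of library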;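 also: B-score of integrated fluorescence ratio over time as area under calcium response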
TRPC6 inh: mouse TRPC6 channel inhibitors, primary screen, cell-based, HEK293, membrane potential dye | Short transient receptor potential channel 6 (Mus musculus), Q61143 | B-score at 10 µM | ACh-evoked depolarization; active compounds read low | AID 2553, 2010 | 310,000 tested, 1.1% active;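 active = B-score under library mean minus 3 SD, initial fluorescence not abnormally high, positive integrated signal ratio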;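 also: B-score derived from integrated fluorescence ratio over the kinetic read; more negative B-score means stronger inhibition of depolarization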
Target sequence (Q61143 whole entry, looked up): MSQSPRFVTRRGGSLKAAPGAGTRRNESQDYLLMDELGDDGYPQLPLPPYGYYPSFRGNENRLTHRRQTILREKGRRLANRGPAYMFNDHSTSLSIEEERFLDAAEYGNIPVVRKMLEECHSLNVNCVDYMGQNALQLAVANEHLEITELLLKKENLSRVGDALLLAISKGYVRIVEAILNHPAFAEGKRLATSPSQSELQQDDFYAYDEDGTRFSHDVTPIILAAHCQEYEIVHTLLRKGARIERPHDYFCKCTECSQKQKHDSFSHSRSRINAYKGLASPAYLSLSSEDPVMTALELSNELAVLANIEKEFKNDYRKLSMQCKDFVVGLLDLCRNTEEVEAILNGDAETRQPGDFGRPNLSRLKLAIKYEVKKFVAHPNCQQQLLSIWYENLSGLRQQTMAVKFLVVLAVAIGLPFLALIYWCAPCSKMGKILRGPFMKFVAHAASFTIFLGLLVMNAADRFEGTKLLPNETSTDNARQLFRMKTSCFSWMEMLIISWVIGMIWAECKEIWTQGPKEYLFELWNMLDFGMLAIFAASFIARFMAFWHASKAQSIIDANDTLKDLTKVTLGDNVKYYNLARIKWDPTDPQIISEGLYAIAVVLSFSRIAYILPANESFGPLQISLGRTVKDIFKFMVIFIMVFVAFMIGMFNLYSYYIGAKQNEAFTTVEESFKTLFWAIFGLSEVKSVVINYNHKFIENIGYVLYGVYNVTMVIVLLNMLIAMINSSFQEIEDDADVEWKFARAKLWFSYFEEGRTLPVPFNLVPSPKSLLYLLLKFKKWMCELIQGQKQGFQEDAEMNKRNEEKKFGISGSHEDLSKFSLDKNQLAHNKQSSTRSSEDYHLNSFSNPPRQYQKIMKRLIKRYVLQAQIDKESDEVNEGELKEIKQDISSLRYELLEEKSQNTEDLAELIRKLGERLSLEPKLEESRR
TRPC4 agonist: activators of mouse TRPC4 channel, primary screen, Fluo4 calcium, HEK293 TRPC4beta/mu-opioid cells. Short transient receptor potential channel 4 (Mus musculus), Q9QUQ5. Fluo4 calcium fluorescence; active compounds read high. B-score at 10 µM. 310,000 tested, 0.49% active. AID 2237, 2010;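 active = B-score above 5 SD of library B-scores, and initial fluorescence ratio not above library mean plus 5 SD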;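 also: positive B-score marks a calcium rise read as TRPC4 activation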
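System: HEK293 cells stably co-expressing mouse TRPC4beta and mu-opioid receptor; Schedule: Fluo4 dye loading 45 min at room temperature, 110 s recording; Detection: Fluo4 fluorescence, kinetic; Evaluation: B-scored integrated calcium fluorescence ratio; Controls: buffer (low) and maximal DAMGO (high).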
Platelet DG rel: inhibitors of platelet dense granule secretion, primary screen, cell-based, MLPCN, human platelets. human platelet-rich plasma, SFLLRN dense granule ATP release, luminescence. inhibition, %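 (compounds screened at 7.5 µM in platelet-rich plasma)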. 300,000 tested, 0.22% active. AID 1663, 2009;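 active = mean replicate score, as percent of positive control, at or above 50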
TRPC6 activator: mouse TRPC6 channel activators, primary screen, cell-based, HEK293, membrane potential dye. Short transient receptor potential channel 6 (Mus musculus), Q61143. HEK293-TRPC6 membrane potential dye fluorescence; active compounds read high. B-score at 10 µM. 310,000 tested, 0.13% active. AID 2550, 2010;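 active = B-score of the integrated fluorescence ratio above library mean plus 3 SD, and starting fluorescence ratio within library mean plus 5 SD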;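 also: higher score means more depolarization so channel activation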
The depositor's hits bear a star; i = inactive.

SMILES	TRPC4 inh	TRPC4 PAM	TRPC6 inh	TRPC4 agonist	Platelet DG rel	TRPC6 activator
Cc1c(Cl)ccc2c(C(=O)Nc3cc(C(C)(C)C)on3)cc(-c3ccccn3)nc12	i	i	i	i	-5	i
CCOC(=O)C1(Cc2cccc(F)c2)CCN(Cc2cnn(CC)c2C)CC1	i	i	i	143*	-1	i
[O-]/[N+](=C\c1ccncc1)c1ccc(Br)cc1	i	i	i	i	26	i
O=[N+]([O-])c1ccccc1CN1CCN(S(=O)(=O)c2ccccc2)CC1	i	17*	i	i	4	i
COc1ccc(OC)c(CN2CCC(CO)(CCOc3ccccc3)CC2)c1	i	i	i	i	3	i
COc1ccc(NS(=O)(=O)c2cccc(C(=O)NCC3(N(C)C)CCCCC3)c2)cc1	i	i	i	i	6	i
COC(=O)c1ccc(CSc2nc3ccccc3c(=O)n2CC(C)C)o1	-7*	i	i	i	-3	i
COc1ccc(Nc2cc3n(c(=O)n2)CCc2cc(OC)c(OC)cc2-3)cc1	i	i	i	i	61*	i
CC(=O)c1ccc(N2CCN(C(=O)/C=C/c3ccc(S(=O)(=O)NCc4ccco4)cc3)CC2)cc1	i	12*	i	i	10	i
CNCC(C)COc1ccccc1OCc1ccccc1 (configuration not stated)	-6*	i	i	i	2	i
O=C(NCc1ccccc1)C1=C[C@H](c2ccc(C(F)(F)F)cc2)C[C@H](OCc2ccc(CO)cc2)O1	i	19*	i	i	7	i
O=C(Cc1ccccc1)NCCCN1CCN(CCCNC(=O)Cc2ccccc2)CC1	i	11*	i	i	6	i
OCC[C@@H]1C[C@H](O)[C@@H](O)[C@]2(CCc3ccccc3O2)O1	i	i	i	i	-4	i
Cn1cccc1-c1nc2ccccc2n1Cc1ccccc1	-5*	i	i	i	-6	i
COc1cc(/C=N/NC(N)=O)c(Br)cc1OCC(=O)Nc1ccccc1C	i	i	i	i	80*	i
CCn1c(C)nc2cc(C(=O)N/N=C/c3ccc(O)c(O)c3O)ccc21	i	14*	i	i	10	i
CSc1c(C#N)sc(=S)n1-c1ccc(C)cc1	-7*	i	i	i	-3	i
O=c1c2ccc(Cl)cc2nc(-c2ccc([N+](=O)[O-])cc2)n1O	i	i	i	63*	0	i
CC(=O)Nc1ccc(S(=O)(=O)NCC2CCC(C(=O)NC(C)c3ccc4c(c3)OCCO4)CC2)cc1 (configuration not stated)	i	i	i	i	6	i
C=CCc1ccccc1OCC(O)CNC(=O)c1ccccc1C(=O)O (configuration not stated)	i	i	i	i	6	i
CC(C)C1CC(CCNCc2ccc(N(C)C)cc2)(c2ccccc2)CCO1 (configuration not stated)	i	i	i	100*	12	i
Nc1ccc(N(CCO)CCO)cc1	i	i	i	i	8	i
CN(C)C(CNC(=O)Nc1cccc(Cl)c1)c1cccnc1 (configuration not stated)	i	i	i	65*	1	i
O=C(CCCOc1ccc(Cl)cc1Cl)NCCc1ccccn1	i	i	i	i	3	i
CCN(CC)CCCNC(=O)c1cc2c(-c3cccc(OC)c3)nn(C)c2s1	i	13*	i	79*	-1	i
SMILES	TRPC4 inh	TRPC4 PAM	TRPC6 inh	TRPC4 agonist	Platelet DG rel	TRPC6 activator
CCOC(=O)C1(Cc2cccc(OC)c2)CCN(CC2CC=CCC2)CC1 (configuration not stated)	-5*	i	i	i	19	i
CCn1c(C(=O)N2CCC(C(=O)NCCCSC3CCCCC3)CC2)cc2sccc21	i	i	i	i	69*	i
CCC1=NN(C(=O)c2ccc(Cl)cc2)C(O)(c2ccc(C)cc2)C1 (configuration not stated)	i	i	i	i	2	i
COc1ccc(CCNC(=O)C/C(C)=N/NC(=O)c2ccc([N+](=O)[O-])cc2Cl)cc1OC	i	i	i	i	3	i
O=C1C(=O)N(CCCc2ccccc2)c2ccccc21	i	i	i	i	2	i
O=C(O)c1ccc(NC(=S)NC(=O)c2ccc(-c3ccccc3)cc2)cc1	-6*	i	i	i	-2	i
CCOC(=O)NC(=O)CSc1nc(-c2ccc(C)c(C)c2)cn1-c1ccccc1	i	i	i	i	13	i
CCCCC(=O)Nc1cccc2c1C(=O)N(c1ccccc1)C2=O	i	24*	i	i	20	i
CN(C(=O)c1cc(S(=O)(=O)N2CCc3ccccc32)cn1C)C1CCCCC1	i	i	i	i	58*	i
CCN(CC)CCN(C(=O)C1=COCCO1)c1nc2ccc(C)cc2s1	i	i	i	i	21	i
O=C(O)c1ccc(N/N=C/c2ccc3c(c2)OCO3)cc1	i	i	i	i	86*	i
Clc1ccc2nc(CN3CCCc4ccccc43)cn2c1	i	21*	i	i	-4	i
CCCN(CCC)CCCNC(=O)c1cn(CC)c2ccc(S(=O)(=O)N3CCOCC3)cc2c1=O	i	i	i	45*	-12	i
CCO[C@@H]1OC(C(=O)N2CCOCC2)=C[C@H](c2ccc(C(F)(F)F)cc2)[C@H]1CCCO	i	i	i	i	6	i
Cn1cccc1CNC1CCCCC1	i	i	i	i	1	i
CCOC(=O)C1CCCN(C(=O)c2cc(CN3C(=O)c4ccccc4C3=O)ccc2OC)C1 (configuration not stated)	i	i	i	i	8	i
CCN1C(=O)CC(c2ccc(OC(C)C)cc2)C1=O (configuration not stated)	i	i	i	i	-2	i
